Source: ChEMBL document CHEMBL2311407, “Design and synthesis of diazatricyclodecane agonists of the G-protein-coupled receptor 119” (J Med Chem, 2013)
Converted amounts (≈) assume the structure as drawn.

Legend:
[1] = Thermodynamic solubility of the compound in PBS at pH 1.2; type: physicochemical; conditions: read-out: Therm_solubility
[2] = Apparent permeability in MDCK2 cells; type: ADME, cell-based, Canis lupus familiaris, MDCK-II; conditions: dog, MDCK
[3] = Apparent intrinsic clearance in human liver microsomes; type: ADME, Microsome; conditions: read-out: CLH(app)
[4] = Fraction unbound in Beagle dog plasma; type: ADME, cell-free, Canis lupus familiaris
[5] = Fraction unbound in Sprague-Dawley rat plasma; type: ADME, cell-free
[6] = Oral bioavailability in Beagle dog at 100 mg/kg administered as spray dried dispersion; type: ADME, organism-based, Canis lupus familiaris; conditions: in vivo
In short: (§1)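 Oral gavage in male beagle dogs at 10, 30 or 100 mg/kg, 5 mL/kg, as 25% spray dried dispersion in 20 mM Tris buffer in 0.5% methylcellulose and 0.5% HPMCAS-HF, pH 7.4. Plasma concentrations are total drug. Values are the mean of two animals. F is based on 1 mg/kg iv dog data.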

[7] = Tmax in Beagle dog at 100 mg/kg, po administered as spray dried dispersion; type: ADME, organism-based, Canis lupus familiaris; set-up: dose 100 mg/kg, route oral; conditions: in vivo; in short: as §1
[8] = Cmax in Beagle dog at 100 mg/kg, po administered as spray dried dispersion; type: ADME, organism-based, Canis lupus familiaris; set-up: dose 100 mg/kg, route oral; conditions: in vivo; in short: as §1
[9] = AUC in Beagle dog at 100 mg/kg, po administered as spray dried dispersion; type: ADME, organism-based, Canis lupus familiaris; set-up: dose 100 mg/kg, route oral; conditions: plasma; in short: as §1
[10] = Oral bioavailability in Beagle dog at 30 mg/kg administered as spray dried dispersion; type: ADME, organism-based, Canis lupus familiaris; conditions: in vivo; in short: as §1
[11] = Tmax in Beagle dog at 30 mg/kg, po administered as spray dried dispersion; type: ADME, organism-based, Canis lupus familiaris; set-up: dose 30 mg/kg, route oral; conditions: in vivo; in short: as §1
[12] = Cmax in Beagle dog at 30 mg/kg, po administered as spray dried dispersion; type: ADME, organism-based, Canis lupus familiaris; set-up: dose 30 mg/kg, route oral; conditions: in vivo; in short: as §1
[13] = AUC in Beagle dog at 30 mg/kg, po administered as spray dried dispersion; type: ADME, organism-based, Canis lupus familiaris; set-up: dose 30 mg/kg, route oral; conditions: plasma; in short: as §1
[14] = Oral bioavailability in Beagle dog at 10 mg/kg administered as spray dried dispersion; type: ADME, organism-based, Canis lupus familiaris; conditions: in vivo; in short: as §1
[15] = Tmax in Beagle dog at 10 mg/kg, po administered as spray dried dispersion; type: ADME, organism-based, Canis lupus familiaris; set-up: dose 10 mg/kg, route oral; conditions: in vivo; in short: as §1
[16] = Cmax in Beagle dog at 10 mg/kg, po administered as spray dried dispersion; type: ADME, organism-based, Canis lupus familiaris; set-up: dose 10 mg/kg, route oral; conditions: in vivo; in short: as §1
[17] = AUC in Beagle dog at 10 mg/kg, po administered as spray dried dispersion; type: ADME, organism-based, Canis lupus familiaris; set-up: dose 10 mg/kg, route oral; conditions: plasma; in short: as §1
[18] = Oral bioavailability in Beagle dog at 3 mg/kg administered as spray dried dispersion; type: ADME, organism-based, Canis lupus familiaris; conditions: in vivo
In short: (§2)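 Male beagle dogs were dosed po at 3 mg/kg, 0.6 mL/kg, as 25% spray dried dispersion in 20 mM Tris buffer with 0.5% methylcellulose + 0.5% HPMCAS-HF, pH 7.4. Plasma concentrations are total drug. Values are the mean of two animals. F is calculated against 1 mg/kg iv dog data.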

[19] = Tmax in Beagle dog at 3 mg/kg, po administered as spray dried dispersion; type: ADME, organism-based, Canis lupus familiaris; set-up: dose 3 mg/kg, route oral; conditions: in vivo; in short: as §2
[20] = Cmax in Beagle dog at 3 mg/kg, po administered as spray dried dispersion; type: ADME, organism-based, Canis lupus familiaris; set-up: dose 3 mg/kg, route oral; conditions: in vivo; in short: as §2
[21] = Half life in Beagle dog at 3 mg/kg, po administered as spray dried dispersion; type: ADME, organism-based, Canis lupus familiaris; set-up: dose 3 mg/kg, route oral; conditions: in vivo; in short: as §2
[22] = AUC in Beagle dog at 3 mg/kg, po administered as spray dried dispersion; type: ADME, organism-based, Canis lupus familiaris; set-up: dose 3 mg/kg, route oral; conditions: plasma; in short: as §2
[23] = Cmax in Beagle dog at 1 mg/kg, iv; type: ADME, organism-based, Canis lupus familiaris; set-up: dose 1 mg/kg, route intravenous; conditions: in vivo
In short: (§3)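 Male beagle dogs received 1 mg/kg iv at 2 mL/kg in 5% dimethylacetamide/75% PEG200/20% (30% SBE-CD). Plasma concentrations are total drug. Values are the mean of two animals.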

[24] = Volume of distribution at steady state in Beagle dog at 1 mg/kg, iv; type: ADME, organism-based, Canis lupus familiaris; set-up: dose 1 mg/kg, route intravenous; conditions: in vivo, read-out: Vdss
In short: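 Male beagle dogs received 1 mg/kg iv at 2 mL/kg in 5% DMA/75% PEG200/20% (30% SBE-CD). Plasma concentrations are reported as total drug. Parameters are means from two animals.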

[25] = Clearance in Beagle dog at 1 mg/kg, iv; type: ADME, organism-based, Canis lupus familiaris; set-up: dose 1 mg/kg, route intravenous; conditions: in vivo; in short: as §3
[26] = Half life in Beagle dog at 1 mg/kg, iv; type: ADME, organism-based, Canis lupus familiaris; set-up: dose 1 mg/kg, route intravenous; conditions: in vivo; in short: as §3

With Cc1c(Oc2ccc(-n3cnnn3)cc2F)ncnc1N1C2CC3CC1CC(C2)N3C(=O)OC1(C)CC1 the solubility thermodynamic [1] was 4.8 µg/mL (≈ 9.48 µM), the Papp [2] was 3.5 ×10⁻⁶ cm/s and the CLint scaled [3] was < 9.5 mL/min/kg. It also gave a fraction unbound [4] of 0.014, a fraction unbound [5] of 0.01 and a bioavailability [6] of 32%. For the same compound, the Tmax [7] was 1.5 h, the Cmax [8] was 6030 ng/mL and the AUC [9] was 151000 ng·h/mL. The bioavailability [10] was 54%, the Tmax [11] was 1 h and the Cmax [12] was 3750 ng/mL. For the same compound, the AUC [13] was 76800 ng·h/mL, the bioavailability [14] was 87% and the Tmax [15] was 1 h. The Cmax [16] was 1950 ng/mL, the AUC [17] was 41000 ng·h/mL and the bioavailability [18] was 60%. For the same compound, the Tmax [19] was 1 h, the Cmax [20] was 812 ng/mL and the half-life [21] was 20 h. It also gave an AUC [22] of 8580 ng·h/mL, a Cmax [23] of 515 ng/mL and a Vd [24] of 3.7 L/kg. For the same compound, the clearance [25] was 1.74 mL/min/kg and the half-life [26] was 26.8 h.
